Measurements from ChEMBL document CHEMBL4819034, “Tricyclic-Carbocyclic RORγt Inverse Agonists-Discovery of BMS-986313” (J Med Chem, 2021).

Key:
[1] = Metabolic stability in rat liver microsomes assessed as parent compound remaining; format: ADME, Microsome
Outline: (§1)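 Test compound at 0.5 μM initial concentration incubated with human, mouse or rat liver microsomes (protein 1 mg/mL). Metabolic stability reported as percent of parent compound remaining after incubation.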

[2] = Metabolic stability in mouse liver microsomes assessed as parent compound remaining; format: ADME, Microsome; outline: as §1
[3] = target: T1, Nuclear receptor ROR-gamma (Homo sapiens, UniProt P51449); assay: Inverse agonist activity at recombinant full-length human Gal4-fused RORgammat expressed in human Jurkat cells incubated for 18 hrs by steady-glo luciferase reporter gene assay; format: cell-based
T1 sequence (P51449 whole entry): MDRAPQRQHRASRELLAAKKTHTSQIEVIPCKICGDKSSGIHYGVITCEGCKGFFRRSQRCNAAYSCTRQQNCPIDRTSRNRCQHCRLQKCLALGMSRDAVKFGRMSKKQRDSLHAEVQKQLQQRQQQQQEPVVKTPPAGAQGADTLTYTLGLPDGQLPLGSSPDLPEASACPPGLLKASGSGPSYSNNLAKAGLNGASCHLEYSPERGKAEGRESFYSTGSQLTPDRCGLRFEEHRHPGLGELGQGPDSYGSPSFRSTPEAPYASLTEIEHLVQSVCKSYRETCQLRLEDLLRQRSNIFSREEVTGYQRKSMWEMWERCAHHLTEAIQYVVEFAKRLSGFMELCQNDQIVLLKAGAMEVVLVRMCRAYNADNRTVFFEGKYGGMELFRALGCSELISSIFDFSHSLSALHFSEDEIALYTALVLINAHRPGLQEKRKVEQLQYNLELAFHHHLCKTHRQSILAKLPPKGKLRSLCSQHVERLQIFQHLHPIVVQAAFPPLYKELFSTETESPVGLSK

[4] = Metabolic stability in human liver microsomes assessed as parent compound remaining; format: ADME, Microsome; outline: as §1
[5] = target: T1, Nuclear receptor ROR-gamma; assay: Inverse agonist activity at RORgammat in CD3 and CD28-stimulated human whole blood assessed as suppression of IL17 preincubated for 1 hr followed by CD3 and CD28 stimulation measured after 20 hrs by AlphaLISA method; format: tissue-based
[6] = Half life in dog liver microsomes; format: ADME, Canis lupus familiaris, Microsome
Outline: (§2)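 Liver microsome half-life (min) measured in human, mouse, rat, dog and cyno liver microsomes.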

[7] = Half life in rat liver microsomes; format: ADME, Microsome; outline: as §2
[8] = Permeability across apical to basolateral membrane in human Caco-2 cells; format: ADME, cell-based; settings: read-out: permeability
Outline: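 Caco-2 monolayer permeability, apical-to-basolateral direction (Pc, nm/s). An efflux ratio is also reported.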

[9] = Half life in human liver microsomes; format: ADME, Microsome; outline: as §2
[10] = Half life in mouse liver microsomes; format: ADME, Microsome; outline: as §2
[11] = Half life in cynomolgus monkey liver microsomes; format: ADME, Macaca fascicularis, Microsome; outline: as §2

| SMILES | Stabilty [1] [%] | Stabilty [2] [%] | Stabilty [4] [%] | further results |
| --- | --- | --- | --- | --- |
| CC(C)(N)C(=O)N[C@@H]1CC[C@@]2(S(=O)(=O)c3ccc(F)cc3)c3ccc(C(F)(C(F)(F)F)C(F)(F)F)cc3CC[C@@H]12 | 100 | 100 | 80 | EC50 [3]: 30 nM; EC50 [5]: 164 nM |
| O=C(N[C@@H]1CC[C@@]2(S(=O)(=O)c3ccc(F)cc3)c3ccc(C(F)(C(F)(F)F)C(F)(F)F)cc3CC[C@@H]12)C1(O)CCNCC1 | 83 | 88 | 100 | – |
| CC(C)(O)CNC(=O)N[C@@H]1CC[C@@]2(S(=O)(=O)c3ccc(F)cc3)c3ccc(C(F)(C(F)(F)F)C(F)(F)F)cc3CC[C@@H]12 | 42 | – | 54 | – |
| CC(C)(C(=O)N[C@@H]1CC[C@@]2(S(=O)(=O)c3ccc(F)cc3)c3ccc(C(F)(C(F)(F)F)C(F)(F)F)cc3CC[C@@H]12)N1CCNCC1 | 97 | 78 | 74 | EC50 [3]: 63 nM |
| CS(=O)(=O)N[C@@H]1CC[C@@]2(S(=O)(=O)c3ccc(F)cc3)c3ccc(C(F)(C(F)(F)F)C(F)(F)F)cc3CC[C@@H]12 | – | – | – | EC50 [3]: 7.3 nM; EC50 [5]: 157 nM |
| CC(C)(N)CC(=O)N[C@@H]1CC[C@@]2(S(=O)(=O)c3ccc(F)cc3)c3ccc(C(F)(C(F)(F)F)C(F)(F)F)cc3CC[C@@H]12 | 89 | 85 | 98 | – |
| CC(C)(O)CNC(=O)[C@@H]1CC[C@@]2(S(=O)(=O)c3ccc(F)cc3)c3ccc(C(F)(C(F)(F)F)C(F)(F)F)cc3CC[C@@H]12 | – | – | – | half-life [6]: 27 min; half-life [7]: 18 min |
| O=C(N[C@@H]1CC[C@@]2(S(=O)(=O)c3ccc(F)cc3)c3ccc(C(F)(C(F)(F)F)C(F)(F)F)cc3CC[C@@H]12)C1(O)CCOCC1 | 66 | 75 | 100 | – |
| CC(=O)N1CCC(C(=O)N[C@@H]2CC[C@@]3(S(=O)(=O)c4ccc(F)cc4)c4ccc(C(F)(C(F)(F)F)C(F)(F)F)cc4CC[C@@H]23)CC1 | 100 | 67 | 61 | – |
| C[C@@H](O)C(=O)N[C@@H]1CC[C@@]2(S(=O)(=O)c3ccc(F)cc3)c3ccc(C(F)(C(F)(F)F)C(F)(F)F)cc3CC[C@@H]12 | 14 | 70 | 71 | – |
| CC(C)(C(=O)N[C@@H]1CC[C@@]2(S(=O)(=O)c3ccc(F)cc3)c3ccc(C(F)(C(F)(F)F)C(F)(F)F)cc3CC[C@@H]12)N1CCOCC1 | 0.4 | 0.3 | 0.3 | – |
| CN(C(=O)C(C)(C)O)[C@@H]1CC[C@@]2(S(=O)(=O)c3ccc(F)cc3)c3ccc(C(F)(C(F)(F)F)C(F)(F)F)cc3CC[C@@H]12 | – | – | – | EC50 [3]: 45 nM; EC50 [5]: 2730 nM |
| [2H]C([2H])([2H])N1C(=O)C(O)CC1C(=O)N[C@@H]1CC[C@@]2(S(=O)(=O)c3ccc(F)cc3)c3ccc(C(F)(C(F)(F)F)C(F)(F)F)cc3CC[C@@H]12 (single isomer, unassigned) | 100 | 100 | 99 | EC50 [3]: 12.3 nM; EC50 [5]: 134 nM |
| O=C(N[C@@H]1CC[C@@]2(S(=O)(=O)c3ccc(F)cc3)c3ccc(C(F)(C(F)(F)F)C(F)(F)F)cc3CC[C@@H]12)C1(O)CCCCC1 | 22 | 56 | 50 | – |
| [2H]C([2H])([2H])N1C(=O)C(F)CC1C(=O)N[C@@H]1CC[C@@]2(S(=O)(=O)c3ccc(F)cc3)c3ccc(C(F)(C(F)(F)F)C(F)(F)F)cc3CC[C@@H]12 (single isomer, unassigned) | 100 | 86 | 100 | Papp A→B [8]: 9.2 ×10⁻⁶ cm/s; half-life [9]: 46 min; half-life [10]: 38 min; half-life [11]: 24 min; half-life [6]: 120 min; half-life [7]: 56 min |

More lines, main results first:

| Stabilty [1] [%] | Stabilty [2] [%] | Stabilty [4] [%] | SMILES | further results |
| --- | --- | --- | --- | --- |
| 100 | 90 | – | CC(=O)N[C@@H]1CC[C@@]2(S(=O)(=O)c3ccc(F)cc3)c3ccc(C(F)(C(F)(F)F)C(F)(F)F)cc3CC[C@@H]12 | – |
| 90 | 86 | 97 | CC(C)(O)CC(=O)N[C@@H]1CC[C@@]2(S(=O)(=O)c3ccc(F)cc3)c3ccc(C(F)(C(F)(F)F)C(F)(F)F)cc3CC[C@@H]12 | – |
| 34 | 65 | 82 | O=C(CO)N[C@@H]1CC[C@@]2(S(=O)(=O)c3ccc(F)cc3)c3ccc(C(F)(C(F)(F)F)C(F)(F)F)cc3CC[C@@H]12 | – |
| 10 | 93 | 100 | CC(=O)NCC(=O)N[C@@H]1CC[C@@]2(S(=O)(=O)c3ccc(F)cc3)c3ccc(C(F)(C(F)(F)F)C(F)(F)F)cc3CC[C@@H]12 | – |
| 10 | 32 | 40 | CNC(=O)N[C@@H]1CC[C@@]2(S(=O)(=O)c3ccc(F)cc3)c3ccc(C(F)(C(F)(F)F)C(F)(F)F)cc3CC[C@@H]12 | – |
| 41 | 93 | 97 | O=C(NCCO)N[C@@H]1CC[C@@]2(S(=O)(=O)c3ccc(F)cc3)c3ccc(C(F)(C(F)(F)F)C(F)(F)F)cc3CC[C@@H]12 | – |
